Key:
[1] = system: HCT-8; test: Cytotoxicity against human HCT-8 cells assessed as reduction in cell growth; format: functional
[2] = Dissociation constant, pKa of compound; format: physicochemical
How it was run: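 Basic pKa calculated in silico (CDD Vault, method of Lu et al.), not measured.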

[3] = Lipophilicity, logP of the compound; format: physicochemical; conditions: octanol/water
How it was run: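 LogP calculated in silico (CDD Vault, method of Gedeck et al.) as an estimate of lipophilicity.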

[4] = system: Cryptosporidium parvum; test: Antiparasitic activity against Cryptosporidium parvum infected in human HCT-8 cells assessed as parasitic growth inhibition measured for 48 hrs by fluorescence microscopic analysis; format: functional, organism-based; conditions: HCT-8, 48 h
How it was run: (§1)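 C. parvum Iowa isolate oocysts excysted (10 mM HCl, 10 min, 37 °C; then 2 mM sodium taurocholate in PBS, 10 min, 16 °C) and used to infect near-confluent HCT-8 monolayers. Compound added after 3 h, then 45 h more at 37 °C, 5% CO₂. Fixed, stained with fluorescein-Vicia villosa lectin (vacuoles) and Hoechst (nuclei), imaged and counted automatically. 9-point dose-response, ≥2 experiments, n=8 per dose.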

[5] = molecular target: T1, Voltage-gated inwardly rectifying potassium channel KCNH2 (Homo sapiens, UniProt Q12809); test: Displacement of [3H]-dofetilide from human ERG at 10 uM relative to control; format: toxicity
T1 sequence (Q12809 whole entry): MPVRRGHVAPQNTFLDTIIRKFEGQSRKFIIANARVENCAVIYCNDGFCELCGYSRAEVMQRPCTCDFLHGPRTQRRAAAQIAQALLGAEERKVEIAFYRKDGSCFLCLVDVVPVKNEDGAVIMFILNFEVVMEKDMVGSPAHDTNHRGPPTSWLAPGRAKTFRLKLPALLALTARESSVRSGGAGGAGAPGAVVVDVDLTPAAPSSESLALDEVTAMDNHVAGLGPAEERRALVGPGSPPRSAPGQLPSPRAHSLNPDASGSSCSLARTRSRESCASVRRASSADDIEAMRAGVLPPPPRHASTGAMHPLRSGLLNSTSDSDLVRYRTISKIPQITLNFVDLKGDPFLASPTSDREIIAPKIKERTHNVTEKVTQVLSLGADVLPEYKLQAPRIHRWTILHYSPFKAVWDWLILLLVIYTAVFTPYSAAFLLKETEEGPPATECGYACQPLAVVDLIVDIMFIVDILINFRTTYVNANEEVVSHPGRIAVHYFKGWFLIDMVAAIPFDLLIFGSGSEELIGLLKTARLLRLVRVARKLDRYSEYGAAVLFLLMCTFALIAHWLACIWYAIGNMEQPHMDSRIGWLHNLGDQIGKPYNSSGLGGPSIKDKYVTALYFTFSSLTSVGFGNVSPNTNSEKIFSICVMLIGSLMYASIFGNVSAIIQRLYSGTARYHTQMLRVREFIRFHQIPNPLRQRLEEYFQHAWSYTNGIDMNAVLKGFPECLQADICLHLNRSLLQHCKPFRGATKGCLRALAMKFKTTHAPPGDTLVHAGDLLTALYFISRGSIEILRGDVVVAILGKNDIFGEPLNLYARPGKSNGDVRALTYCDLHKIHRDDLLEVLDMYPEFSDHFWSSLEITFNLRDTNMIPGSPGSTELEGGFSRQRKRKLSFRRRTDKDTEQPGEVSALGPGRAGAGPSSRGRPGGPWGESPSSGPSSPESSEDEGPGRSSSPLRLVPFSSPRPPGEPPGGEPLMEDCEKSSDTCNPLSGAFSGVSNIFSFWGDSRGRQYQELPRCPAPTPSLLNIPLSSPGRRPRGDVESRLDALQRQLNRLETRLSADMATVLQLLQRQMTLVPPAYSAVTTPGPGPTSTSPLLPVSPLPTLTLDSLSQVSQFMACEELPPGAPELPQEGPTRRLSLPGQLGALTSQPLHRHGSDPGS
How it was run: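 Radioligand binding against human hERG potassium channel: % inhibition of [³H]-dofetilide binding by test compound at 10 μM.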

[6] = molecular target: T1, Voltage-gated inwardly rectifying potassium channel KCNH2; test: Inhibition of hERG in CHO cells at 1 uM by automated patch clamp method relative to control; format: toxicity, cell-based
How it was run: (§2)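 hERG expressed in CHO cells, automated patch-clamp electrophysiology. Tail current inhibition measured at 1, 10 and 30 μM, each in duplicate, and reported as the average % inhibition.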

[7] = molecular target: T1, Voltage-gated inwardly rectifying potassium channel KCNH2; test: Inhibition of hERG in CHO cells at 10 uM by automated patch clamp method relative to control; format: toxicity, cell-based; how it was run: as §2
[8] = molecular target: T1, Voltage-gated inwardly rectifying potassium channel KCNH2; test: Inhibition of hERG in CHO cells at 30 uM by automated patch clamp method relative to control; format: toxicity, cell-based; how it was run: as §2
[9] = system: Cryptosporidium parvum; test: Antiparasitic activity against Cryptosporidium parvum assessed as reduction in parasitic growth; format: functional, organism-based; how it was run: as §1

Compound | EC50 [4] | other results
O=C(Cc1ccc(Cl)c(Cl)c1)N1CCN(c2ccc3nncn3n2)CC1 | – | CC50 [1]: > 100 µM; pKa [2]: 5.9; logP [3]: 3
O=C(Nc1ccc(Cl)c(Cl)c1)N1CCN(c2ccc3nncn3n2)CC1 | – | pKa [2]: 5.9; logP [3]: 4
O=C(Cc1ccc(Cl)c(Cl)c1)N1CCN(c2ncccn2)CC1 | > 50 µM | –
Cc1cc2nncn2nc1N1CCN(C(=O)Cc2ccc(Cl)c(Cl)c2)CC1 | 23 µM | –
O=C(Cc1ccc(Cl)c(Cl)c1)N1CCN(C2=Nn3cnnc3CC2)CC1 | 1.2 µM | pKa [2]: 4.4; logP [3]: 1.8; Activity [5]: 15%; inhibition (INH) [6]: 8.7%; inhibition (INH) [7]: 34%; inhibition (INH) [8]: 61%
Cc1nnc2ccc(N3CCN(C(=O)Nc4ccc(Cl)c(Cl)c4)CC3)nn12 | 26 µM | –
O=C(Cc1ccc(Cl)c(Cl)c1)N1CCN(c2ccc3ncccc3n2)CC1 | 38 µM | –
O=C(Cc1ccc(Cl)c(Cl)c1)N1CCN(c2ccc3cc[nH]c3n2)CC1 | 30 µM | –
Cc1cc(N2CCN(C(=O)Nc3ccc(Cl)c(Cl)c3)CC2)nn2cnnc12 | 24 µM | –
O=C(O)c1cn2nc(N3CCN(C(=O)Cc4ccc(Cl)c(Cl)c4)CC3)ccc2n1 | > 50 µM | –
CCOC(=O)c1cn2nc(N3CCN(C(=O)Cc4ccc(Cl)c(Cl)c4)CC3)ccc2n1 | 58 µM | –
O=C(Cc1ccc(Cl)c(Cl)c1)N1CCN(c2cc3ccncc3cn2)CC1 | 50 µM | –
O=C(Nc1nc2cc(N3CCN(C(=O)Cc4ccc(Cl)c(Cl)c4)CC3)ccc2s1)c1ccccc1 | 93 µM | –
Cc1cc2nncn2nc1N1CCN(C(=O)Nc2ccc(Cl)c(Cl)c2)CC1 | 25 µM | –
O=C(Cc1ccc(Cl)c(Cl)c1)N1CCN(c2nccc(C(F)(F)F)n2)CC1 | > 50 µM | –
O=C(Cc1ccc(Cl)c(Cl)c1)N1CCN(c2ncc([N+](=O)[O-])s2)CC1 | 20 µM | –
O=C(Cc1ccc(Cl)c(Cl)c1)N1CCN(c2ccc3[nH]c(=O)sc3c2)CC1 | > 50 µM | –
O=C(Cc1ccc(Cl)c(Cl)c1)N1CCN(c2ccc3nnc(Cl)n3n2)CC1 | 29 µM | –
Cc1cc(N2CCN(C(=O)Cc3ccc(Cl)c(Cl)c3)CC2)nn2cnnc12 | 61 µM | –
Nc1cn2nc(N3CCN(C(=O)Cc4ccc(Cl)c(Cl)c4)CC3)ccc2n1 | > 50 µM | –
O=C(Cc1ccc(Cl)c(Cl)c1)N1CCN(c2ccc3nnc(C(F)(F)F)n3n2)CC1 | 29 µM | –
O=C(Cc1ccc(Cl)c(Cl)c1)N1CCN(c2ccc3ccccc3n2)CC1 | 46 µM | –
CC(C)(C)OC(=O)N1CCN(C(=O)Cc2ccc(Cl)c(Cl)c2)CC1 | > 50 µM | –

Compound | EC50 [4] | other results
O=C(Cc1ccc(Cl)c(Cl)c1)N1CCN(c2ccc3nnc(-c4ccccc4)n3n2)CC1 | 15 µM | –
Cc1nc2nc(N3CCN(C(=O)Cc4ccc(Cl)c(Cl)c4)CC3)ccc2s1 | 18 µM | –
O=C(Nc1ccc(Cl)c(Cl)c1)N1CCN(C2=Nn3cnnc3CC2)CC1 | 13 µM | logP [3]: 2.3
Cc1nccc(N2CCN(C(=O)Cc3ccc(Cl)c(Cl)c3)CC2)n1 | > 50 µM | –
O=C(Nc1ccc(Cl)c(Cl)c1)N1CCN(c2ncc(C(F)(F)F)cn2)CC1 | > 25 µM | –
Cc1nnc2ccc(N3CCN(C(=O)Cc4ccc(Cl)c(Cl)c4)CC3)nn12 | 30 µM | –
O=C(Cc1ccc(Cl)c(Cl)c1)N1CCN(c2nc3ccccc3o2)CC1 | > 50 µM | –
O=C(Cc1ccc(Cl)c(Cl)c1)N1CCNCC1 | > 50 µM | –
O=C(Nc1ccc(Cl)c(Cl)c1)N1CCN(c2ccc3nnc(Cl)n3n2)CC1 | 12 µM | –
O=C(Cc1ccc(Cl)c(Cl)c1)N1CCN(c2ccc3nnc(-c4ccncc4)n3n2)CC1 | > 50 µM | –
O=C(Cc1ccc(Cl)c(Cl)c1)N1CCN(c2ccc3nnc(Cc4ccccc4)n3n2)CC1 | 16 µM | –
CNc1nccc(N2CCN(C(=O)Nc3ccc(Cl)c(Cl)c3)CC2)n1 | > 25 µM | –
O=C(Cc1ccc(Cl)c(Cl)c1)N1CCN(c2ccccn2)CC1 | > 50 µM | –
O=C(Cc1ccc(Cl)c(Cl)c1)N1CCN(c2ccc3nccn3n2)CC1 | 63 µM | –
Nc1nc2nc(N3CCN(C(=O)Cc4ccc(Cl)c(Cl)c4)CC3)ccc2s1 | 3.2 µM | pKa [2]: 5.9; Activity [5]: 34%
O=C(Cc1ccc(Cl)c(Cl)c1)N1CCN(c2ccc3nnc(N4CCOCC4)n3n2)CC1 | 48 µM | –
O=C(Cc1ccc(Cl)c(Cl)c1)N1CCN(c2ccc3[nH]ncc3n2)CC1 | 28 µM | –
O=C(Cc1ccc(Cl)c(Cl)c1)N1CCN(c2ccc3nc[nH]c3c2)CC1 | 20 µM | –
Cn1ncc2nc(N3CCN(C(=O)Cc4ccc(Cl)c(Cl)c4)CC3)ccc21 | > 50 µM | –
O=C(Cc1ccc(Cl)c(Cl)c1)N1CCN(c2ccc3nnc(-c4ccnc(C(F)(F)F)c4)n3n2)CC1 | 6.1 µM | pKa [2]: 6; Activity [5]: 95%
O=C(Nc1ccc(Cl)c(Cl)c1)N1CCN(c2cn3ccnc3cn2)CC1 | > 25 µM | –
O=C(Nc1nc2nc(N3CCN(C(=O)Cc4ccc(Cl)c(Cl)c4)CC3)ccc2s1)c1ccncc1 | 7.3 µM | –
COc1ccc(N2CCN(C(=O)Cc3ccc(Cl)c(Cl)c3)CC2)nn1 | 57 µM | –

Compound | EC50 [4] | other results
O=C(Cc1ccc(Cl)c(Cl)c1)N1CCN(c2ccc3nc(C(=O)N4CCOCC4)cn3n2)CC1 | > 50 µM | –
O=C(Cc1ccc(Cl)c(Cl)c1)N1CCN(c2ccc3nn(Cc4ccccc4)cc3n2)CC1 | 7.8 µM | pKa [2]: 6.2; Activity [5]: 80%
O=C(Cc1ccc(Cl)c(Cl)c1)N1CCN(c2ccn3nccc3n2)CC1 | 47 µM | –
CCCCOC(=O)c1cn2nc(N3CCN(C(=O)Cc4ccc(Cl)c(Cl)c4)CC3)ccc2n1 | 23 µM | –
O=C(Cc1ccc(Cl)c(Cl)c1)N1CCN(c2ccccc2)CC1 | 42 µM | pKa [2]: 3; Activity [5]: 2%
O=C(Nc1ccc(Cl)c(Cl)c1)N1CCN(c2ccc3nccn3n2)CC1 | 16 µM | pKa [2]: 6.4; Activity [5]: 77%
Nc1nnc2ccc(N3CCN(C(=O)Cc4ccc(Cl)c(Cl)c4)CC3)nn12 | 65 µM | –
Cc1nc2cc(N3CCN(C(=O)Cc4ccc(Cl)c(Cl)c4)CC3)ccc2s1 | 14 µM | –
Cc1cccc(N2CCN(C(=O)Cc3ccc(Cl)c(Cl)c3)CC2)n1 | 36 µM | –
Nc1nc2cc(N3CCN(C(=O)Cc4ccc(Cl)c(Cl)c4)CC3)ccc2s1 | 16 µM | –
CN(C)C(=O)c1cn2nc(N3CCN(C(=O)Cc4ccc(Cl)c(Cl)c4)CC3)ccc2n1 | 38 µM | –
O=C(Cc1ccc(Cl)c(Cl)c1)N1CCN(c2nc3ccccc3s2)CC1 | 36 µM | –
O=C(Cc1ccc(Cl)c(Cl)c1)N1CCN(c2ccc(C(F)(F)F)nn2)CC1 | 49 µM | –
O=C(Nc1nc2nc(N3CCN(C(=O)Cc4ccc(Cl)c(Cl)c4)CC3)ccc2s1)c1ccccc1 | 2.9 µM | pKa [2]: 7.7; Activity [5]: 47%
O=C(Cc1ccc(Cl)c(Cl)c1)N1CCN(c2ccc3cn[nH]c3c2)CC1 | 26 µM | –
O=C(Cc1ccc(Cl)c(Cl)c1)N1CCN(c2ccc3c(cnn3Cc3ccccc3)n2)CC1 | 45 µM | –
O=C(Cc1ccc(Cl)c(Cl)c1)N1CCN(c2ccc3nonc3c2)CC1 | 24 µM | –
O=C(Nc1ccc(Cl)c(Cl)c1)N1CCN(c2nc3ccccc3[nH]2)CC1 | 17 µM | –
O=C(Nc1ccc(Cl)c(Cl)c1)N1CCN(c2ccccc2)CC1 | 20 µM | –
O=C(Nc1ccc(Cl)c(Cl)c1)N1CCN(c2ccc3nnc(C(F)(F)F)n3n2)CC1 | 11 µM | –
O=C(Nc1ccc(Cl)cc1)N1CCN(c2ccc3nncn3n2)CC1 | – | EC50 [9]: 2.1 µM
CC(=O)Oc1ccccc1C(=O)Nc1ncc([N+](=O)[O-])s1 [NITAZOXANIDE] | 3.7 µM | –

Source: ChEMBL document CHEMBL5257122, “Structure-Activity relationships of replacements for the triazolopyridazine of Anti-Cryptosporidium lead SLU-2633” (Bioorg Med Chem, 2023)
